Measured values reported in ChEMBL document CHEMBL3621166, “Synthesis, Structure-Activity Relationship, and Mechanistic Investigation of Lithocholic Acid Amphiphiles for Colon Cancer Therapy” (Medchemcomm, 2015).
The source made the active and inactive calls. No cut-off for these calls is given here.

What was measured:
HCT-116 [1] = test: Cytotoxicity against human HCT116 cells assessed as cell viability after 48 hrs by MTT assay; format: functional, cell-based; conditions: HCT-116, 48 h
[2] = Cytotoxicity against human HCT8 cells assessed as cell viability after 48 hrs by MTT assay; format: functional, cell-based; conditions: HCT-8, 48 h
[3] = Retention time of the compound by HPLC method; format: physicochemical
[4] = Cytotoxicity against human DLD1 cells assessed as cell viability after 48 hrs by MTT assay; format: functional, cell-based; conditions: DLD-1, 48 h
A549 [5] = test: Selectivity ratio of human HCT116 cells over human A549 cells; format: functional
HCT-116 [6] = test: Induction of apoptosis in human HCT116 cells assessed as late apoptotic cells at 15 uM after 48 hrs using annexin-V FITC and propidium iodide staining by flow cytometry (reference value: 1.59%); format: functional
HCT-116 [7] = test: Induction of apoptosis in human HCT116 cells assessed as early apoptotic cells at 15 uM after 48 hrs using annexin-V FITC and propidium iodide staining by flow cytometry (reference value: 4.80%); format: functional
HCT-116 [8] = test: Induction of apoptosis in human HCT116 cells xenografted in nude mouse assessed as increased level of cleaved caspase-8 at 20 mg/kg after 6 days by Western blot analysis relative to control; format: functional, organism-based
How it was run: (§1)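 Female nude mice, 6 weeks old, received 1.5 × 10^6 HCT-116 cells in the right flank. At ~750 mm3 mice were split into groups of 5 and dosed from day 19 at 20 mg kg−1 near the tumour, vehicle as control. Tumours were harvested at sacrifice on day 25 and homogenised in RIPA buffer. Equal protein loaded, transferred to PVDF, blocked in 5% milk/TBST, primary antibodies overnight at 4 °C, HRP secondary, ECL detection.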

[9] = Selectivity ratio of human DLD1 cells over human THP1 cells; format: ADME, cell-based, THP-1; conditions: DLD1 cells versus THP1 cells
HCT-116 [10] = test: Antitumor activity against human HCT116 cells xenografted in nude mouse assessed as reduction in tumor volume at 20 mg/kg after 6 days; format: functional; set-up: scale not given: the % may be the effect or the level left
HCT-116 [11] = test: Ratio of lithocholic acid IC50 to compound IC50 for human HCT116 cells assessed as cell viability after 48 hrs by MTT assay; format: functional
HCT-116 [12] = test: Induction of apoptosis in human HCT116 cells xenografted in nude mouse assessed as increased level of cleaved caspase-7 at 20 mg/kg after 6 days by Western blot analysis relative to control; format: functional, organism-based; how it was run: as §1
HCT-116 [13] = test: Induction of apoptosis in human HCT116 cells assessed as late apoptotic cells at 50 uM after 48 hrs using annexin-V FITC and propidium iodide staining by flow cytometry (reference value: 1.59%); format: functional
HCT-116 [14] = test: Induction of apoptosis in human HCT116 cells assessed as early apoptotic cells at 25 uM after 48 hrs using annexin-V FITC and propidium iodide staining by flow cytometry (reference value: 4.80%); format: functional
HCT-116 [15] = test: Induction of apoptosis in human HCT116 cells assessed as late apoptotic cells at 25 uM after 48 hrs using annexin-V FITC and propidium iodide staining by flow cytometry (reference value: 1.59%); format: functional
A549 [16] = test: Selectivity for human HCT8 cells over human A549 cells; format: functional
HCT-116 [17] = test: Induction of apoptosis in human HCT116 cells xenografted in nude mouse assessed as increased level of cleaved caspase-3 at 20 mg/kg after 6 days by Western blot analysis relative to control; format: functional, organism-based; how it was run: as §1
HCT-116 [18] = test: Antitumor activity against human HCT116 cells xenografted in nude mouse assessed as reduction in tumor volume at 20 mg/kg measured up to 25 days; format: functional; set-up: scale not given: the % may be the effect or the level left
HCT-116 [19] = test: Inhibition of colony formation in human HCT116 cells at 15 uM after 2 weeks using crystal violet staining; format: functional; conditions: HCT-116, 336 h
HCT-116 [20] = test: Induction of apoptosis in human HCT116 cells assessed as increased level of procaspase-8 at 10 uM by Western blot analysis; format: functional, cell-based
[21] = Cell cycle arrest in human DLD1 cells assessed as accumulation at sub-G1 phase at 50 uM after 48 hrs using propidium iodide staining by FACS analysis; format: functional, cell-based; conditions: DLD-1
How it was run: (§2)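 Cells seeded at ~2 × 10^5 per well, treated after 24 h at 15, 25 and 50 μM for 48 h. Harvested by trypsin, washed in cold PBS and fixed in 70% ice-cold ethanol. RNase-treated 1 h at 37 °C, stained with propidium iodide (50 μg mL−1) 20 min at room temperature, and analysed by FACS. Triplicate, mean ± SD.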

HCT-116 [22] = test: Inhibition of colony formation in human HCT116 cells at 50 uM after 2 weeks using crystal violet staining; format: functional, cell-based
How it was run: (§3)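 Cells plated at 200 per well and treated after 24 h adherence at 15, 25 or 50 μM. Colonies stained with crystal violet after 2 weeks and counted. Plating efficiency taken from untreated wells, survival fraction from treated colony counts. Two experiments in duplicate, mean ± SD.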

HCT-116 [23] = test: Induction of apoptosis in human HCT116 cells assessed as early apoptotic cells at 50 uM after 48 hrs using annexin-V FITC and propidium iodide staining by flow cytometry (reference value: 4.80%); format: functional
DLD-1 = test: Inhibition of colony formation in human DLD1 cells at 15 to 50 uM after 2 weeks using crystal violet staining; format: functional, cell-based; how it was run: as §3
[24] = Selectivity ratio of human HCT8 cells over CHO cells; format: ADME, cell-based; conditions: Chinese hamster (CHO), HCT8 cells versus CHO cells
[25] = Cell cycle arrest in human HCT8 cells assessed as accumulation at sub-G1 phase at 50 uM after 48 hrs using propidium iodide staining by FACS analysis; format: functional, cell-based; conditions: HCT-8; how it was run: as §2
HCT-8 [26] = test: Ratio of lithocholic acid IC50 to compound IC50 for human HCT8 cells assessed as cell viability after 48 hrs by MTT assay; format: functional
HCT-116 [27] = test: Induction of apoptosis in human HCT116 cells assessed as increased level of cleaved caspase-3 at 10 to 50 uM by Western blot analysis; format: functional, cell-based
[28] = Selectivity ratio of human HCT8 cells over human THP1 cells; format: ADME, cell-based, THP-1; conditions: HCT8 cells versus THP1 cells
HCT-8 [29] = test: Inhibition of colony formation in human HCT8 cells at 15 to 50 uM after 2 weeks using crystal violet staining; format: functional, cell-based; how it was run: as §3
[30] = Toxicity in RBC (unknown origin) assessed as hemolytic activity; format: cell-based, Erythrocyte; conditions: red blood cells
HCT-116 [31] = test: Induction of apoptosis in human HCT116 cells assessed as apoptotic cells at 25 uM after 48 hrs using annexin-V FITC and propidium iodide staining by flow cytometry relative to lithocholic acid; format: functional
HCT-116 [32] = test: Induction of apoptosis in human HCT116 cells assessed as apoptotic cells at 50 uM after 48 hrs using annexin-V FITC and propidium iodide staining by flow cytometry relative to lithocholic acid; format: functional
HCT-116 [33] = test: Cell cycle arrest in human HCT116 cells assessed as accumulation at sub-G1 phase at 50 uM after 48 hrs using propidium iodide staining by FACS analysis; format: functional
HCT-116 [34] = test: Induction of apoptosis in human HCT116 cells assessed as increased level of cleaved caspase-7 at 10 to 50 uM by Western blot analysis; format: functional, cell-based
[35] = Selectivity ratio of human HCT116 cells over CHO cells; format: cell-based; conditions: Chinese hamster (CHO), HCT116 cells versus CHO cells
A549 [36] = test: Selectivity ratio of human DLD1 cells over human A549 cells; format: functional
HCT-116 [37] = test: Induction of apoptosis in human HCT116 cells assessed as decreased level of procaspase-8 at 50 uM by Western blot analysis; format: functional, cell-based
[38] = Selectivity ratio of human HCT116 cells over human THP1 cells; format: ADME, cell-based, HCT-116; conditions: HCT116 cells versus THP1 cells
[39] = Selectivity ratio of human DLD1 cells over CHO cells; format: cell-based; conditions: Chinese hamster (CHO), DLD1 cells versus CHO cells
[40] = Cell cycle arrest in human HCT8 cells at 15 to 50 uM after 48 hrs using propidium iodide staining by FACS analysis; format: functional, cell-based; conditions: HCT-8; how it was run: as §2
[41] = Cell cycle arrest in human DLD1 cells at 15 to 50 uM after 48 hrs using propidium iodide staining by FACS analysis; format: functional, cell-based; conditions: DLD-1; how it was run: as §2
HCT-116 [42] = test: Cell cycle arrest in human HCT116 cells at 15 to 50 uM after 48 hrs using propidium iodide staining by FACS analysis; format: functional, cell-based; how it was run: as §2
HCT-116 [43] = test: Inhibition of colony formation in human HCT116 cells at 15 to 50 uM after 2 weeks using crystal violet staining; format: functional, cell-based; how it was run: as §3

COC(=O)CC[C@@H](C)[C@H]1CC[C@H]2[C@@H]3CC[C@@H]4C[C@H](OC(=O)CN5CCOCC5)CC[C@]4(C)[C@H]3CC[C@]12C.Cl
IC50 (HCT-116 [1]): 89 µM | IC50 [2]: 121 µM | Retention_time [3]: 24.17 min | IC50 [4]: 176 µM

COC(=O)CC[C@@H](C)[C@H]1CC[C@H]2[C@@H]3CC[C@@H]4C[C@H](OC(=O)CN)CC[C@]4(C)[C@H]3CC[C@]12C
IC50 (HCT-116 [1]): 36.7 µM | IC50 [2]: 30.7 µM | IC50 [4]: 29.4 µM

COC(=O)CC[C@@H](C)[C@H]1CC[C@H]2[C@@H]3CC[C@@H]4C[C@H](OC(=O)CN5CCNCC5)CC[C@]4(C)[C@H]3CC[C@]12C
IC50 (HCT-116 [1]): 102 µM | IC50 [2]: 115 µM | IC50 [4]: 118 µM

COC(=O)CC[C@@H](C)[C@H]1CC[C@H]2[C@@H]3CC[C@@H]4C[C@H](OC(=O)C[N+]5(C)CCCCC5)CC[C@]4(C)[C@H]3CC[C@]12C.[Cl-]
selectivity ratio (A549 [5]): 2 | IC50 (HCT-116 [1]): 11.7 µM | Activity (HCT-116 [6]): 12.47% | Activity (HCT-116 [7]): 9.04% | Activity (HCT-116 [8]): Active | selectivity ratio [9]: 5 | Activity (HCT-116 [10]): 75% | Ratio IC50 (HCT-116 [11]): 6 | Activity (HCT-116 [12]): Active | Activity (HCT-116 [13]): 26.63% | Activity (HCT-116 [14]): 23.57% | Activity (HCT-116 [15]): 15.78% | selectivity ratio (A549 [16]): 2 | Activity (HCT-116 [17]): Active | Activity (HCT-116 [18]): 75% | inhibition at 15 µM (HCT-116 [19]): 50% | Activity (HCT-116 [20]): inactive | Activity [21]: 80% | inhibition (HCT-116 [22]): Active | Activity (HCT-116 [23]): 41.19% | IC50 [2]: 14.7 µM | inhibition (DLD-1): Active | selectivity ratio [24]: 5 | Activity [25]: 40% | Ratio IC50 (HCT-8 [26]): 6 | Activity (HCT-116 [27]): Active | selectivity ratio [28]: 5 | Retention_time [3]: 8.12 min | inhibition (HCT-8 [29]): Active | HC50 [30]: > 1 mM | Ratio (HCT-116 [31]): 1.3 | Ratio (HCT-116 [32]): 2 | Activity (HCT-116 [33]): 80% | Activity (HCT-116 [34]): Active | selectivity ratio [35]: 3 | selectivity ratio (A549 [36]): 2 | IC50 [4]: 13.7 µM | Activity (HCT-116 [37]): Active | selectivity ratio [38]: 5 | selectivity ratio [39]: 5

C[C@H](CCC(=O)O)[C@H]1CC[C@H]2[C@@H]3CC[C@@H]4C[C@H](O)CC[C@]4(C)[C@H]3CC[C@]12C [LITHOCHOLIC ACID]
IC50 (HCT-116 [1]): 81.1 µM | Activity (HCT-116 [6]): 8.88% | Activity (HCT-116 [7]): 10.21% | Activity [40]: inactive | Activity (HCT-116 [13]): 13.15% | Activity (HCT-116 [14]): 18.79% | Activity (HCT-116 [15]): 11.54% | Activity (HCT-116 [23]): 21.89% | Activity [41]: inactive | Activity (HCT-116 [42]): inactive | IC50 [2]: 97.4 µM | inhibition (DLD-1): inactive | inhibition (HCT-8 [29]): inactive | IC50 [4]: 173 µM | inhibition (HCT-116 [43]): inactive
